Assay results pooled from the literature.
Compare with care: the assays were run in different laboratories.
Target: Serine/threonine-protein kinase PRP4 homolog (PRPF4B, Homo sapiens, UniProt Q13523)

| SMILES | assay | setting | endpoint | value |
| --- | --- | --- | --- | --- |
| COc1ccc2c(O[C@@H]3C[C@H]4C(=O)N[C@]5(C(=O)O)CC5/C=C\CCCCC[C@H](NC(=O)OC5CCCC5)C(=O)N4C3)cc(-c3csc(NC(=O)C(C)C)n3)nc2c1C (some centres unmarked) | cell-free assay, competition with immobilised ligand | 1 µM | remaining binding | 93% |
| Cc1ccc(C(=O)Nc2ccc(CN3CCN(C)CC3)c(C(F)(F)F)c2)cc1C#Cc1cnc2cccnn12 | enzyme activity, inhibitor | 23.5 nM | remaining activity | 91% |
| CC(=O)c1c(NS(C)(=O)=O)c2cc(-c3ccc(Cl)cc3)c(-c3ccc(Cl)cc3Cl)nc2n(C)c1=O | cell-free assay, competition with immobilised ligand | 1 µM | remaining binding | 83% |
| CN1CC(Oc2cnc(C#N)cc2-c2ccn3nc(NC(=O)C4CC4)cc3c2)C1 | enzyme activity, inhibitor | 1 µM | inhibition | 3% |
| CCCCNc1ncc2c(-c3ccc(F)cc3)nn(C[C@H]3CC[C@H](N)CC3)c2n1 | target engagement in cells, inhibitor, chemoproteomics | 20 mM | inhibition | -1.2% |
| Cc1ccc(C(=O)NCc2ccsc2)cc1C#Cc1cn(C(C)C)c2ncnc(N)c12 | enzyme activity, inhibitor | 1 µM | activity vs control | 114% |
| c1ccc(CNc2nc(N3CCOc4ccccc43)nc3c2CCCC3)cc1 | target engagement in cells, inhibitor, chemoproteomics | 20 mM | inhibition | -6.7% |
| Nc1ncnc2occ(-c3ccc(NC(=O)Nc4cc(C(F)(F)F)ccc4F)cc3)c12 | cell-free assay, inhibitor | 20 µM | remaining signal | 100% |
